Results reported in ChEMBL document CHEMBL1145158, “Selective substrate-based inhibitors of mammalian dimethylarginine dimethylaminohydrolase” (J Med Chem, 2005).
pIC50: −log10 of the molar value.

Experiments:
[1] = species on record: Rattus norvegicus; assay: Inhibition of [14C]-L-NMMA (1 umol/L) binding to dimethylarginine dimethylaminohydrolase of rat kidney homogenate at 1 mM
In short: (§1)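 Rat kidney homogenized in PBS with PMSF 1 mM and leupeptin, pepstatin, chymostatin (5 µg/mL each), then spun; high-speed supernatant used as enzyme source (both DDAH isoforms). [14C]L-NMMA 1 µmol/L added, 1 h at 37 °C; stopped with neutral-pH Dowex resin binding unmetabolized L-NMMA. [14C]citrulline counted by scintillation. Screening at 1 mM or 100 µM; IC50 determined for actives.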

[2] = Inhibition of [14C]-L-NMMA (1 umol/L) binding to dimethylarginine dimethylaminohydrolase of rat kidney homogenate; in short: as §1
[3] = species on record: Rattus norvegicus; assay: Inhibition of [14C]-L-NMMA (1 umol/L) binding to dimethylarginine dimethylaminohydrolase of rat kidney homogenate 100 uM; in short: as §1

Row | SMILES | inhibition [1] [%] | pIC50 [2] | inhibition [3] [%]
1 | CC/N=C(\N)NCC[C@H](N)C(=O)O | 100 | 3.52 | 
2 | COCC/N=C(/N)NCCC[C@H](N)C(=O)OC |  | 4.70 | 83
3 | CN(C)C(=N)NCC[C@H](N)C(=O)O | 85 | 3.49 | 
4 | CCCOC(=O)[C@@H](N)CC/N=C(\N)NCCOC |  | 3.95 | 64
5 | COCCNC(=N)NCCC[C@H](N)C(=O)O |  | 4.66 | 100
6 | C/N=C(\N)NCC[C@H](N)C(=O)O | 48 | 2.82 | 
7 | COCCN/C(N)=N/CC[C@H](N)C(=O)OC(C)C |  | 3.72 | 30
8 | COCC/N=C(\N)NCC[C@H](N)C(=O)O | 90 | 3.72 | 
9 | N/C(=N\CC[C@H](N)C(=O)O)N1CCCCC1 | 74 | 3.58 | 
10 | CC(C)OCC/N=C(\N)NCC[C@H](N)C(=O)O | 97 | 3.52 | 
